According to ChEMBL document CHEMBL2021777 (J Med Chem, 2012):

How the values were obtained:
[1] = target: T1, 5-hydroxytryptamine receptor 1A (Homo sapiens) (UniProt P08908); assay: Displacement of [3H]8-OH-DPAT from 5-HT1A at 10 uM
T1 sequence (whole entry): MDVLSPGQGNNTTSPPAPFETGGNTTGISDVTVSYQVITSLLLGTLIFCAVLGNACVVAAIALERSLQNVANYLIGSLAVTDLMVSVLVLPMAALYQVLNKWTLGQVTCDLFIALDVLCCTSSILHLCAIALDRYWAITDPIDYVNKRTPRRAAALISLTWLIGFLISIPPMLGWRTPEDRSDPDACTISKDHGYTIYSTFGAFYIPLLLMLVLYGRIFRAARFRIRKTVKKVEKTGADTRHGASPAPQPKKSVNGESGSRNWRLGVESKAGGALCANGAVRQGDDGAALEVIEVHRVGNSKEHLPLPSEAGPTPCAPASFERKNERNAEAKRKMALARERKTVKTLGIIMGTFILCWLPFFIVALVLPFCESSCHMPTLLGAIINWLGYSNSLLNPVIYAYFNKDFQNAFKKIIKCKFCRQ

[2] = Metabolic stability in mouse liver microsomes assessed as compound remaining at 1 uM after 1 hr; assay type: ADME, Microsome; conditions: read-out: Stability
Method in brief: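 Compound at 1 μM incubated for 1 h with human or mouse liver microsomes; percent of parent remaining unchanged.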

hERG (KCNH2) = hERG (KCNH2) (Homo sapiens, UniProt Q12809); assay: Inhibition of human ERG expressed in CHO cells at 10 uM by patch clamp electrophysiology assay; assay type: cell-based; conditions: CHO cells expressing human ERG
Method in brief: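 Automated patch-clamp electrophysiology on hERG K+ channels in CHO cell lines; inhibition measured at three concentrations: 0.1, 1 and 10 μM.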

[3] = target: T2, D(4) dopamine receptor (Homo sapiens) (UniProt P21917); assay: Displacement of [3H]N-methylspiperone from D4 at 10 uM
T2 sequence (whole entry): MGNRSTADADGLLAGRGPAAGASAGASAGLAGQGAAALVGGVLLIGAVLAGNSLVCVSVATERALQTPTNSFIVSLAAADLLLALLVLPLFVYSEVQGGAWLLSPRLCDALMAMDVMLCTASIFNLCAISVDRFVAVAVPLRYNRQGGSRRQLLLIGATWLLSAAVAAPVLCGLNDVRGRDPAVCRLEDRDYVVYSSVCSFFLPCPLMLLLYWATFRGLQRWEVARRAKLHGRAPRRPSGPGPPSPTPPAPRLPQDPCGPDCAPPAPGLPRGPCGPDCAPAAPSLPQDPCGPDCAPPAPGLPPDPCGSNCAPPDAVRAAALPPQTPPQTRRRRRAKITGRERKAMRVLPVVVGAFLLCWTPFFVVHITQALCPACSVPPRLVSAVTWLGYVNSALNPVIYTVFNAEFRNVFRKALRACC

[4] = Displacement of [3H]DTG from sigma2 receptor at 10 uM
[5] = target: Delta-type opioid receptor (Homo sapiens) (UniProt P41143); assay: Displacement of [3H]DADLE from delta opioid receptor at 10 uM
[6] = target: 5-hydroxytryptamine receptor 2B (Homo sapiens) (UniProt P41595); assay: Displacement of [3H]LSD from 5-HT2B at 10 uM
[7] = target: Neuronal acetylcholine receptor; alpha4/beta2 (Rattus norvegicus, UniProt P09483+P12390); assay: Displacement of [3H] epibatidine from rat alpha4beta2* nAChR in rat forebrain by beta scintillation counting
[8] = target: Beta-3 adrenergic receptor (Homo sapiens) (UniProt P13945); assay: Displacement of [125I]Iodopindolol from beta3 adrenergic receptor at 10 uM
[9] = target: 5-hydroxytryptamine receptor 6 (Homo sapiens) (UniProt P50406); assay: Displacement of [3H]LSD from 5-HT6 at 10 uM
[10] = target: Neuronal acetylcholine receptor; alpha3/beta2 (Rattus norvegicus, UniProt P04757+P12390); assay: Displacement of [3H] epibatidine from rat alpha3beta2 nAChR by beta scintillation counting; assay type: protein-complex assay
[11] = target: T3, 5-hydroxytryptamine receptor 2C (Homo sapiens) (UniProt P28335); assay: Displacement of [3H]Mesulergine from 5-HT2C at 10 uM
T3 sequence (whole entry): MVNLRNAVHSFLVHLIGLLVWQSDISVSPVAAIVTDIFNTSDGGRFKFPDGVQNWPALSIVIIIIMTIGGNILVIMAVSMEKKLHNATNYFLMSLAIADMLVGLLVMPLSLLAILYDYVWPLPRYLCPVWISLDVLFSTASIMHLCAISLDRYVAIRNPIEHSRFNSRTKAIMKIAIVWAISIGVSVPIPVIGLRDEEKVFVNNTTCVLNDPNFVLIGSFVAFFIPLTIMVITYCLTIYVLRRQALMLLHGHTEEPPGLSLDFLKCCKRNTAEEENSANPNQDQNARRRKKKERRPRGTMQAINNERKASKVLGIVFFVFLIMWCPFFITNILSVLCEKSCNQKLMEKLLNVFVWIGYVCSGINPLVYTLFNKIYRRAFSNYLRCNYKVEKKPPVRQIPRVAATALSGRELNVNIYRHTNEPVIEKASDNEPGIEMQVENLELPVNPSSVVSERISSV

[12] = Displacement of [3H]Muscimol from GABA(A) at 10 uM
[13] = target: Neuronal acetylcholine receptor; alpha4/beta2 (Homo sapiens, UniProt P17787+P43681); assay: Agonist activity at human high sensitive and low sensitive alpha4beta2 nAChR expressed in SH-EP1 cells assessed as 86Rb+ ion efflux by flip-plate technique relative to sazetidine-A; assay type: functional, cell-based
Method in brief: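 SH-EP1-hα4β2 cells (stably transfected human α4 and β2, low passage 1−26) express mixed high- and low-sensitivity α4β2-nAChRs. Efficacy was measured by 86Rb+ flux on this mixed population. High-sensitivity efficacy was extrapolated by defining a reference agonist as 100% full agonist at the HS receptor.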

[14] = target: Sigma non-opioid intracellular receptor 1 (Homo sapiens) (UniProt Q99720); assay: Displacement of [3H]Pentazocine from sigma1 receptor at 10 uM
[15] = target: T4, Alpha-1A adrenergic receptor (Homo sapiens) (UniProt P35348); assay: Displacement of [3H]Prazosin from alpha1A adrenergic receptor at 10 uM
T4 sequence (whole entry): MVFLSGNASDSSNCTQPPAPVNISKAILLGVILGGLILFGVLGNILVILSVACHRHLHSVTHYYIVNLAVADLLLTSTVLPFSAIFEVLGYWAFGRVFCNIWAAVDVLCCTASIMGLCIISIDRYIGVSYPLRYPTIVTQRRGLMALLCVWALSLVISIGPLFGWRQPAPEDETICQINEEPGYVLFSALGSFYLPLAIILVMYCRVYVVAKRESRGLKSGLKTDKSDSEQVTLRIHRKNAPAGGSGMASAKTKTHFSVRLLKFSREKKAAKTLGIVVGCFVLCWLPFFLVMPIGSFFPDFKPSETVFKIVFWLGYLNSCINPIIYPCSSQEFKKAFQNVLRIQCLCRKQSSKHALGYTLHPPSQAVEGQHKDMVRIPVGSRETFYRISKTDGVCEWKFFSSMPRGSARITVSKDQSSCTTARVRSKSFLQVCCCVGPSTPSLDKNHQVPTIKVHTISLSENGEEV

Sequence of Sigma non-opioid intracellular receptor 1 (Homo sapiens) (Q99720 whole entry): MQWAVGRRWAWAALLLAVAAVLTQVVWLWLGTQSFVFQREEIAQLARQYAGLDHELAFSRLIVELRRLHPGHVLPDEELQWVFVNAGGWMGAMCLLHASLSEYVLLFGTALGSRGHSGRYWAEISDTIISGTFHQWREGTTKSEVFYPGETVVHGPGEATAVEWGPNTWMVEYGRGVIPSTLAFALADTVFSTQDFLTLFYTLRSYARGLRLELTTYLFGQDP
Sequence of Neuronal acetylcholine receptor; alpha3/beta2 (P04757 whole entry): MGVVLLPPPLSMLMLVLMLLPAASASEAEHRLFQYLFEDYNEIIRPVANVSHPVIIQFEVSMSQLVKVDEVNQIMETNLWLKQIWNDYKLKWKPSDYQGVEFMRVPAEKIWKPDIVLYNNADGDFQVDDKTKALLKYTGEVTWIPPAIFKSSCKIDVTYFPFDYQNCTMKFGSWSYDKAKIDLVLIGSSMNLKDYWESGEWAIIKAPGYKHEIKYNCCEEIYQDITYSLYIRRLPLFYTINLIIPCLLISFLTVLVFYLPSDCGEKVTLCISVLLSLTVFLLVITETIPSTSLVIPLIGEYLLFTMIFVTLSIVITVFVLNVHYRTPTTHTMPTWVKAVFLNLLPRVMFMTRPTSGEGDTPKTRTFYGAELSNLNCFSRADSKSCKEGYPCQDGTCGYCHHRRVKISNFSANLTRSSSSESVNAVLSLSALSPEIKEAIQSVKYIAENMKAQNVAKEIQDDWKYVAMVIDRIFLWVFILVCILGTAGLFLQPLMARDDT
Sequence of Neuronal acetylcholine receptor; alpha3/beta2 (P12390 whole entry): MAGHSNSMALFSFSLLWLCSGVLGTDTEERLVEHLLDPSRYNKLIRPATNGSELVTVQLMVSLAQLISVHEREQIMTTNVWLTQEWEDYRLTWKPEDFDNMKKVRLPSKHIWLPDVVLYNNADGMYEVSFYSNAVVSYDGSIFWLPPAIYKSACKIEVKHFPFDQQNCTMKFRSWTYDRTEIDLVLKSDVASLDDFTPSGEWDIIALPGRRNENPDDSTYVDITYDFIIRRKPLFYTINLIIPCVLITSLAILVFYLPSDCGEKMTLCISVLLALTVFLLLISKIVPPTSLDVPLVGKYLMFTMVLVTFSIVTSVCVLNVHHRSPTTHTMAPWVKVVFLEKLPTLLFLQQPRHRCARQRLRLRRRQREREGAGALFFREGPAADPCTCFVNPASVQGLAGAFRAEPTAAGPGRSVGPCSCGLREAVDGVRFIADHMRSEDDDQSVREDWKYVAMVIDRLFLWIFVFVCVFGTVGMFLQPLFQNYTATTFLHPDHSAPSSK
Sequence of Neuronal acetylcholine receptor; alpha4/beta2 (Rattus norvegicus, UniProt P09483+P12390) (P09483 whole entry): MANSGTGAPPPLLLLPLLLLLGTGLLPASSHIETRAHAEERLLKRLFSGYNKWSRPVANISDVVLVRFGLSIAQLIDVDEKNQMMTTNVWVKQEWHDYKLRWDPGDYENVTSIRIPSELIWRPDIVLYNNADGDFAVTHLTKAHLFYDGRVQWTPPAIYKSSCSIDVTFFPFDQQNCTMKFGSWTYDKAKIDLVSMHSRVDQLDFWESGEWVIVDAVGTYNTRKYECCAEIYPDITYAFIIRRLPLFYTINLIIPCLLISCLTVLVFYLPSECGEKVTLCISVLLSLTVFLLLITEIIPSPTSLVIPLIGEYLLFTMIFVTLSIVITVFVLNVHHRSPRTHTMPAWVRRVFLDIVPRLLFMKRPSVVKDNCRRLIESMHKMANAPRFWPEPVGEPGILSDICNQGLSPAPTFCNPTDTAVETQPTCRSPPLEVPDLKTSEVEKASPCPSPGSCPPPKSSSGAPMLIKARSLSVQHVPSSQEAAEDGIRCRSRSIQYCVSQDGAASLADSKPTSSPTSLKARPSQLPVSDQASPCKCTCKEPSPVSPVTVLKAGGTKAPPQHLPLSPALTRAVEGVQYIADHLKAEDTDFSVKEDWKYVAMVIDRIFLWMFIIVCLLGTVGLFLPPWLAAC
Sequence of Neuronal acetylcholine receptor; alpha4/beta2 (Rattus norvegicus, UniProt P09483+P12390) (P12390 whole entry): as the sequence (P12390 whole entry) above
Sequence of Delta-type opioid receptor (Homo sapiens) (P41143 whole entry): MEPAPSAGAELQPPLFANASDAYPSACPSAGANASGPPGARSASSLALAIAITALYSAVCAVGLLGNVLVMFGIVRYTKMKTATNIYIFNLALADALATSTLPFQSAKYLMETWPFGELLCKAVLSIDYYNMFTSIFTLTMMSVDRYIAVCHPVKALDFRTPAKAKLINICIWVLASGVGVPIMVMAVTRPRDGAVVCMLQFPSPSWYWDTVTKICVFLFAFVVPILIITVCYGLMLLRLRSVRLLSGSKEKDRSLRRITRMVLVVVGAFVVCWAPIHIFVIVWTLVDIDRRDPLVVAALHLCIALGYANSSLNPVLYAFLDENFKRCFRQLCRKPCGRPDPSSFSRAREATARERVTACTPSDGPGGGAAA
Sequence of 5-hydroxytryptamine receptor 2B (Homo sapiens) (P41595 whole entry): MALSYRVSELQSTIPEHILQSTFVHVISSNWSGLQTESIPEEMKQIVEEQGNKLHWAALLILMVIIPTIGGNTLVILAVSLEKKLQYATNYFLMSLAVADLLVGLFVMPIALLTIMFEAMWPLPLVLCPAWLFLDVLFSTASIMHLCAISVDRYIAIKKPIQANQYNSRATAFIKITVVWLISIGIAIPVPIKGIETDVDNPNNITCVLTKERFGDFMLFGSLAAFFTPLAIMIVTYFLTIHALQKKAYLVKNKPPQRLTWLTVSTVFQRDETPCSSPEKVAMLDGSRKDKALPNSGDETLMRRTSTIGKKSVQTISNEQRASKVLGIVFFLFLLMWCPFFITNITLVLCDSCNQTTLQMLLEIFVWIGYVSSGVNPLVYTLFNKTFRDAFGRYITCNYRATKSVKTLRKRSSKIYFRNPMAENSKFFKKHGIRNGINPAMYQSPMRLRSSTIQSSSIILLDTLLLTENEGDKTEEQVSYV
Sequence of hERG (KCNH2) (Q12809 whole entry): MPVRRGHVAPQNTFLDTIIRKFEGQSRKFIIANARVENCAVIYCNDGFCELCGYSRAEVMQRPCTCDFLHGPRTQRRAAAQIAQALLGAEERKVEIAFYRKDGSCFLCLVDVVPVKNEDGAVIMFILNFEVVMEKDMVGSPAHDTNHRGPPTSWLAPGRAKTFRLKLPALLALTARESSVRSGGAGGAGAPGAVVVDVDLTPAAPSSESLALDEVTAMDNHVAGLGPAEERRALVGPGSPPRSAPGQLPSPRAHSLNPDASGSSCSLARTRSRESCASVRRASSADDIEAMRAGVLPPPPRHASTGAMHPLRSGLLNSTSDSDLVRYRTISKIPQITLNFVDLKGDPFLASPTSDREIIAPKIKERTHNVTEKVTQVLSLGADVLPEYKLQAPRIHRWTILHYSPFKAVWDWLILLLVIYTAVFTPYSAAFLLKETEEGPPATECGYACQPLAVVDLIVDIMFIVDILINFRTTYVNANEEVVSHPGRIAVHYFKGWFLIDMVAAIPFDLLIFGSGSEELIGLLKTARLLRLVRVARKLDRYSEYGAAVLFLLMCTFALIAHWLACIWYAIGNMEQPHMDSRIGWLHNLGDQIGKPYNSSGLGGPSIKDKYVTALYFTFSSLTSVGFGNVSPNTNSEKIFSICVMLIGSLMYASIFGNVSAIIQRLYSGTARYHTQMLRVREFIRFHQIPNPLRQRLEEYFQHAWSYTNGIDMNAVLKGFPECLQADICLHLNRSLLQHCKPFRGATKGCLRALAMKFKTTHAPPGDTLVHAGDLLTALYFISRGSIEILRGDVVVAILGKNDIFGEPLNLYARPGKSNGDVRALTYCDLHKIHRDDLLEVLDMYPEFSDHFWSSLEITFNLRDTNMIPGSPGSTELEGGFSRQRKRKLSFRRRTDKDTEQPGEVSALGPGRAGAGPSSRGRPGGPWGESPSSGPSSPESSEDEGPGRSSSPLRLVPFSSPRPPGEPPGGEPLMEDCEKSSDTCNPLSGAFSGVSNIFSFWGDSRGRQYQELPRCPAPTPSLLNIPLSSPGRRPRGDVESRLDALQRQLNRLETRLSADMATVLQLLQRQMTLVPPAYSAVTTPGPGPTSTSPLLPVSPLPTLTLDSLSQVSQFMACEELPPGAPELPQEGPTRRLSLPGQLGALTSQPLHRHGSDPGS
Sequence of 5-hydroxytryptamine receptor 6 (Homo sapiens) (P50406 whole entry): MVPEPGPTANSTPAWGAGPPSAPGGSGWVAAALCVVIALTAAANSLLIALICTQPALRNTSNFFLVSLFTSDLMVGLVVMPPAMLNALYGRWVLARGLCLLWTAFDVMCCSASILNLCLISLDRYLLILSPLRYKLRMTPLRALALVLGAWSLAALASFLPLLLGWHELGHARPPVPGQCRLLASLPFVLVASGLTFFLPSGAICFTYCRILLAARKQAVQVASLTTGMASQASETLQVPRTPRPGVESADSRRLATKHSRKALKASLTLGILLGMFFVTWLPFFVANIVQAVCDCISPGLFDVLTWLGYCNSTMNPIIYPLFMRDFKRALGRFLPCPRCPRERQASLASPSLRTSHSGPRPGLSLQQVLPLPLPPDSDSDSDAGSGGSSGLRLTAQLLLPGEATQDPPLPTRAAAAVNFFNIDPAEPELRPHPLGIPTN
Sequence of Beta-3 adrenergic receptor (Homo sapiens) (P13945 whole entry, looked up): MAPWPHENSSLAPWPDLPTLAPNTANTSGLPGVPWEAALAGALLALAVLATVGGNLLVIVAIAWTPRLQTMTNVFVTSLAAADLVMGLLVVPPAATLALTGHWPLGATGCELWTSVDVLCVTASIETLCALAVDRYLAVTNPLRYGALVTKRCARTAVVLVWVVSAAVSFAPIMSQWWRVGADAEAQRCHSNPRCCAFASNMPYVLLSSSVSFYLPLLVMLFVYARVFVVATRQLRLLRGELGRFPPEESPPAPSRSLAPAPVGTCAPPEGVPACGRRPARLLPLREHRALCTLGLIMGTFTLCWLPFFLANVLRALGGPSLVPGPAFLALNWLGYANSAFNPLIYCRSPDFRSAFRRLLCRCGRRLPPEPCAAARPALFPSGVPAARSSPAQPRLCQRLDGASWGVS

| SMILES | inhibition [1] [%] | remaining at 1 h, 1 µM [2] [%] | inhibition at 10 µM (hERG (KCNH2)) [%] | inhibition [3] [%] | inhibition [4] [%] | inhibition [5] [%] | inhibition [6] [%] | Ki [7] [nM] | inhibition [8] [%] | inhibition [9] [%] | Ki [10] [nM] | inhibition [11] [%] | inhibition [12] [%] | Efficacy [13] [%] | inhibition [14] [%] | inhibition [15] [%] |
| --- | --- | --- | --- | --- | --- | --- | --- | --- | --- | --- | --- | --- | --- | --- | --- | --- |
| COCC[C@H]1C[C@@H]1c1cncc(OC[C@@H]2CCN2)c1 | -7.2 | 84 | 13.7 | 15.8 | 15 | -4.2 | 24.7 | 0.3 | 25.3 | 1.4 | 2.4 | 33.8 | 2 | 6 | 58.7 | -1.6 |
| CNC(=O)OCC[C@H]1C[C@@H]1c1cncc(OC[C@@H]2CCN2)c1 | 25 | 98 | 16.6 | 17 | -4.2 | -4.4 | 48.7 | 1.7 | 10.6 | -6.4 | 9.8 | 6.3 | -1.1 | 17 | 3.9 | 2.5 |
| OCC[C@H]1C[C@@H]1c1cncc(OC[C@@H]2CCN2)c1 | -7.7 | 80 | 19.1 | 8.3 | 10 | 0.8 | 18.2 | 0.5 | 24.3 | -7.1 | 3 | 2.4 | -2.5 | 21 | 0.5 | -1.6 |
